Measurements from ChEMBL document CHEMBL4364265, “Oridonin derivatives as potential anticancer drug candidates triggering apoptosis through mitochondrial pathway in the liver cancer cells” (Eur J Med Chem, 2019).
Activity calls are given as the source filed them. The calls are words filed in the database; no cut-off is given here.

Assays:
[1] = test system: HepG2; experiment: Antiproliferative activity against human HepG2 cells incubated for 72 hrs by CCK8 cells; format: functional, cell-based; settings: HepG2, 72 h
Summary of the method: (§1)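 CCK-8 proliferation assay. 10,000 cells per well were preincubated 24 h at 37 °C with 5% CO2, then given compound dissolved in DMSO and incubated 72 h. CCK-8 was added for 4 h and absorbance read at 450 nm. IC50 was taken from dose-response curves as mean ± SEM of at least three independent experiments, with paclitaxel as positive control. HepG2 and L-O2 were grown in DMEM/10% FBS; A549 and RPMI-8226 in RPMI 1640/10% FBS.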

[2] = test system: RPMI-8226; experiment: Antiproliferative activity against human RPMI8226 cells incubated for 72 hrs by CCK8 cells; format: functional, cell-based; settings: RPMI-8226, 72 h; summary of the method: as §1
[3] = test system: A549; experiment: Antiproliferative activity against human A549 cells incubated for 72 hrs by CCK8 cells; format: functional, cell-based; settings: A549, 72 h; summary of the method: as §1
[4] = Selectivity index, ratio of IC50 for human LO2 cells to IC50 for human PLC/PRF/5 cells
Summary of the method: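 L-O2 and PLC/PRF/5 cells were grown in DMEM with 10% FBS at 37 °C and 5% CO₂. For CCK-8 proliferation, 10,000 cells per well were pre-incubated 24 h, then exposed to compound in DMSO for 72 h. CCK-8 was added for 4 h and A450 read. IC50 came from dose–response curves; SI is IC50(L-O2)/IC50(PLC/PRF/5).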

[5] = test system: HepG2; experiment: Inhibition of colony formation in human HepG2 cells at 0.1 to 1 uM incubated for 10 days by crystal violet staining based microscopic method; format: functional, cell-based
Summary of the method: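 Five hundred cells plated per 30 mm dish and left 12 h. Medium with compound was added (0, 0.1, 0.5, 1 µM) or DMSO as negative control, and cells grew 10 days. Colonies were fixed in methanol 15 min, stained with 0.1% crystal violet 15 min, photographed and counted. Colony size was checked by microscope. Relative colony number is mean ± SD of ≥3 independent experiments.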

[6] = test system: L02; experiment: Cytotoxicity against human LO2 cells incubated for 72 hrs by CCK8 cells; format: cell-based; settings: L02, 72 h; summary of the method: as §1
[7] = test system: PLC-PRF-5; experiment: Antiproliferative activity against human PLC/PRF/5 cells incubated for 72 hrs by CCK8 cells; format: functional, cell-based; settings: PLC-PRF-5, 72 h
[8] = test system: HepG2; experiment: Antiproliferative activity against human HepG2 cells incubated for 72 hrs in presence of oridonin by CCK8 cells; format: functional, cell-based; settings: HepG2, 72 h
[9] = test system: PLC-PRF-5; experiment: Antiproliferative activity against human PLC/PRF/5 cells incubated for 72 hrs in presence of oridonin by CCK8 cells; format: functional, cell-based; settings: PLC-PRF-5, 72 h
[10] = test system: PLC-PRF-5; experiment: Antitumour activity against human PLC/PRF/5 cells xenografted in nude mouse assessed as reduction in tumour weight at 10 mg/kg, iv administrated once every 3 days for 4 weeks relative to control; format: functional
Summary of the method: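 PLC/PRF/5 xenograft. 2 × 10^7 cells in 0.2 mL saline were injected s.c. into the right forelimb of nude mice. At about 120 mm3, mice were randomized into 3 groups of 6 and dosed i.v. at 10 mg/kg once every three days for 4 weeks. Vehicle was 10% N-methylpyrrolidone/12% Tween-80/78% saline. Volume (a×b²/2) and body weight were recorded daily, and tumors were excised and weighed at the end.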

[11] = test system: PLC-PRF-5; experiment: Inhibition of colony formation in human PLC/PRF/5 cells assessed as decrease in colony size at 0.1 to 1 uM incubated for 10 days by crystal violet staining based microscopic method

SMILES | IC50 [1] [µM] | IC50 [2] [µM] | IC50 [3] [µM] | other results
C=C1C(=O)[C@@]23C(=O)[C@H]4OC[C@]5([C@@H](OC(C)=O)CCC(C)(C)[C@@H]45)[C@@H]2CC[C@@H]1[C@H]3O | 2.07 | – | – | –
C=C1C(=O)[C@]23[C@H](OC(=O)CCCCC4CCSS4)[C@H]1CC[C@H]2[C@@]12CO[C@]3(O)[C@@H](O)[C@@H]1C(C)(C)CC[C@@H]2O (some centres not stated) | 32.3 | > 100 | > 100 | –
CC(=O)O[C@H]1C(=O)[C@@]2(C)[C@H]([C@H](OC(=O)c3ccccc3)[C@]3(O)C[C@H](OC(=O)[C@H](O)[C@@H](NC(=O)c4ccccc4)c4ccccc4)C(C)=C1C3(C)C)[C@]1(OC(C)=O)CO[C@@H]1C[C@@H]2O [PACLITAXEL] | 0.18 | 1.53 | 0.39 | –
C=C1C(=O)[C@]23[C@H](OC(=O)c4ccc(F)c(NC(=O)c5ccc(OC(F)(F)F)cc5)c4)[C@H]1CC[C@H]2[C@@]12CO[C@]3(O)[C@@H](O)[C@@H]1C(C)(C)CC[C@@H]2O | 6.54 | 10.5 | 20.9 | –
C=C1C(=O)[C@@]23C(=O)[C@@H](OC(C)=O)[C@@H]4C(C)(C)CC[C@H](OC(C)=O)[C@@]4(COC(C)=O)[C@@H]2CC[C@@H]1[C@H]3OC(C)=O | 5.4 | 13.9 | 10.5 | –
C=C1C(=O)[C@]23[C@H](OC(=O)c4ccc(F)c(F)c4F)[C@H]1CC[C@H]2[C@@]12CO[C@]3(O)[C@@H](O)[C@@H]1C(C)(C)CC[C@@H]2O | 15.4 | 14.7 | 12.4 | –
C=C1C(=O)[C@]23[C@H](O)[C@H]1CC[C@H]2[C@@]12CO[C@@]3(O)[C@@H](O)[C@@H]1C(C)(C)CC[C@@H]2OC(C)=O | 5.67 | 11 | 10.9 | –
C=C1C(=O)[C@]23[C@H](O)[C@H]1CC[C@H]2[C@@]12CO[C@]3(O)[C@@H](OC(C)=O)[C@@H]1C(C)(C)CC[C@@H]2OC(C)=O | 12.3 | 13 | 10.5 | –
C=C1C(=O)[C@]23[C@H](OC(=O)/C=C/c4ccc(OC)c(OC)c4)[C@H]1CC[C@H]2[C@@]12CO[C@]3(O)[C@@H](O)[C@@H]1C(C)(C)CC[C@@H]2O | 1.98 | 5.77 | 24.9 | Ratio IC50 [4]: 1.8; inhibition [5]: Active; IC50 [6]: 1.85 µM; IC50 [7]: 1.03 µM
C=C1C(=O)[C@]23[C@H](OC(=O)c4ccc(F)cc4)[C@H]1CC[C@H]2[C@@]12CO[C@]3(O)[C@@H](O)[C@@H]1C(C)(C)CC[C@@H]2O | 3.1 | 14.3 | 14.7 | –
C=C1C(=O)[C@]23[C@H](OC(=O)[C@H](CC(C)C)NC(=O)OC(C)(C)C)[C@H]1CC[C@H]2[C@@]12CO[C@]3(O)[C@@H](O)[C@@H]1C(C)(C)CC[C@@H]2O | 0.98 | – | – | Ratio IC50 [4]: 2.4; inhibition [5]: Active; IC50 [6]: 6.3 µM; IC50 [7]: 2.67 µM
C=C1C(=O)[C@]23[C@H](OC(=O)[C@@H]4OC(c5ccc(OC)cc5)N(C(=O)OC(C)(C)C)[C@H]4c4ccccc4)[C@H]1CC[C@H]2[C@@]12CO[C@]3(O)[C@@H](O)[C@@H]1C(C)(C)CC[C@@H]2O (some centres not stated) | 44.6 | 16.6 | 22.6 | –
C=C1C(=O)[C@]23[C@H](OC(=O)c4ccc(F)c(NC(=O)Cc5ccc(OC)c(OC)c5)c4)[C@H]1CC[C@H]2[C@@]12CO[C@]3(O)[C@@H](O)[C@@H]1C(C)(C)CC[C@@H]2O | 3.76 | 19 | 17.2 | –
C=C1C(=O)[C@]23[C@H](OC(=O)CCc4ccc(OC)c(OC)c4)[C@H]1CC[C@H]2[C@@]12CO[C@]3(O)[C@@H](O)[C@@H]1C(C)(C)CC[C@@H]2O | 9.63 | 10.1 | 22.8 | –
C=C1C(=O)[C@]23[C@H](OC(=O)c4cccnc4Cl)[C@H]1CC[C@H]2[C@@]12CO[C@]3(O)[C@@H](O)[C@@H]1C(C)(C)CC[C@@H]2O | 27.5 | 15.8 | 31.1 | –
C=C1C(=O)[C@]23[C@H](OC(=O)c4ccc(C#N)cc4)[C@H]1CC[C@H]2[C@@]12CO[C@]3(O)[C@@H](O)[C@@H]1C(C)(C)CC[C@@H]2O | 36.6 | 35.2 | 17.4 | –
C=C1C(=O)[C@]23[C@H](OC(=O)/C=C/c4cc(OC)c(OC)c(OC)c4)[C@H]1CC[C@H]2[C@@]12CO[C@]3(O)[C@@H](O)[C@@H]1C(C)(C)CC[C@@H]2O | 5.98 | 5.98 | 8.8 | –
C=C1C(=O)[C@]23[C@H](OC(=O)c4ccc(OCc5ccccc5)cc4F)[C@H]1CC[C@H]2[C@@]12CO[C@]3(O)[C@@H](O)[C@@H]1C(C)(C)CC[C@@H]2O | 16 | 17.5 | 14 | –
C=C1C(=O)[C@]23[C@H](OC(=O)CCc4ccc(OC)cc4)[C@H]1CC[C@H]2[C@@]12CO[C@]3(O)[C@@H](O)[C@@H]1C(C)(C)CC[C@@H]2O | 8.99 | 9.42 | 14 | –
C=C1C(=O)[C@]23[C@H](OC(=O)CCc4cc(OC)c(OC)c(OC)c4)[C@H]1CC[C@H]2[C@@]12CO[C@]3(O)[C@@H](O)[C@@H]1C(C)(C)CC[C@@H]2O | 12.6 | 12.4 | 11 | –
C=C1C(=O)[C@]23[C@H](OC(=O)c4ccc(OC)c(OCCBr)c4)[C@H]1CC[C@H]2[C@@]12CO[C@]3(O)[C@@H](O)[C@@H]1C(C)(C)CC[C@@H]2O | 9.76 | 8.65 | 11.5 | –
C=C1C(=O)[C@]23[C@H](OC(=O)c4ccc(CCl)cc4)[C@H]1CC[C@H]2[C@@]12CO[C@]3(O)[C@@H](O)[C@@H]1C(C)(C)CC[C@@H]2O | 5.66 | 5.01 | 16.7 | –
C=C1C(=O)[C@]23[C@H](OC(=O)c4cc(F)ccc4F)[C@H]1CC[C@H]2[C@@]12CO[C@]3(O)[C@@H](O)[C@@H]1C(C)(C)CC[C@@H]2O | 26 | 12.2 | 10.7 | –
COc1ccc(/C=C/C(=O)O)cc1 [4-METHOXYCINNAMIC ACID] | > 100 | – | – | IC50 [8]: 8.56 µM; IC50 [9]: 6.55 µM; IC50 [7]: > 100 µM
C=C1C(=O)[C@]23[C@H](OC(=O)Cc4cc(OC)c(OC)c(OC)c4)[C@H]1CC[C@H]2[C@@]12CO[C@]3(O)[C@@H](O)[C@@H]1C(C)(C)CC[C@@H]2O | 8.79 | 10.9 | 37.5 | –
C=C1C(=O)[C@]23[C@H](OC(=O)c4ccc(F)c(NC(=O)c5ccc(OC)c(OCc6ccccc6)c5)c4)[C@H]1CC[C@H]2[C@@]12CO[C@]3(O)[C@@H](O)[C@@H]1C(C)(C)CC[C@@H]2O | 8.2 | 6.71 | 11 | –
C=C1C(=O)[C@]23[C@H](O)[C@H]1CC[C@H]2[C@@]12CO[C@]3(O)[C@@H](O)[C@@H]1C(C)(C)CC[C@@H]2O [ORIDONIN] | 8.12 | 9.25 | 30.4 | Activity [10]: inactive; inhibition [11]: Active; Ratio IC50 [4]: 2.4; inhibition [5]: Active; IC50 [6]: 17.5 µM; IC50 [7]: 7.41 µM
